This note sets out measurements from PubChem BioAssay.

One may read the inhibition as the drop in the measured response relative to a control, in per cent.

Calls of active or inactive are those of the source.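 Rule for the calls, unless noted: active = inhibition at or above 50% relative to wild type and mutant plate controls; inactive = inhibition below 50%.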

Experiment [1] is described as follows: inhibitors of TNFa-induced NFkB p65 translocation, primary screen, imaging, HUVEC, MLSMR starter and 10KST1 sets (AID 438;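 active = inhibition above 20% together with a positive visual image hit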;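 note: compound added about 3h40 before a 20 min TNFalpha stimulation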;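 for inhibition: signal is the nuclear over cytoplasmic p65 intensity ratio per well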). The settings on record: HUVEC TNFa-induced p65 nuclear translocation; cell count: measured here: nuclei count (cytotoxicity indicator), at 2.08 µM; inhibition: at 2 µM, stronger effect = higher value, 0% TNFa-plus-vehicle, 100% no-TNFa wells.
A short description of experiment [2]: endothelial E-selectin expression blockers – imaging, HUVEC, immunofluorescence, MLSMR starter and 10KST1 sets, primary screen (AID 487;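 active = visually confirmed hit in the image check and inhibition above 20%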;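 for inhibition: signal is fraction of cell area covered by stained E-selectin grains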;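 for nuclei count: 100% = median nuclei count of all wells on the same plate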). The following applies: HUVEC TNFalpha-induced E-selectin immunofluorescence imaging, at 2 µM; inhibition: stronger effect = higher value; nuclei count: measured here: cell number, toxicity.
Experiment [3] in a line: Primary imaging screen for DUSP6 inhibitors that restore phospho-Erk in transfected HeLa cells, chemical complementation (AID 609;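 active = compounds giving at least 50% inhibition in the cell-based MKP-3 phosphatase rescue imaging test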;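 for inhibition: phospho-Erk level distribution per well compared with pooled transfected vehicle control wells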). The settings on record: HeLa MKP-3 transfected, phospho-Erk imaging KS statistic, at 10 µM, cells stimulated with TPA for 15 min.
In experiment [4] the target is Dual specificity protein phosphatase 6 (Homo sapiens) (UniProt Q16828). The experiment is described as above. The settings on record: HeLa MKP-3 transfected, phospho-Erk imaging KS statistic; at 10 µM; stronger effect = higher value; cells stimulated with TPA for 15 min.
Experiment [5] deals with Voltage-gated potassium channel subunit beta-2 (Rattus norvegicus) (UniProt P62483). In words: inhibitors of rat Kvbeta2 reductase activity – biochemical, NADPH fluorescence, primary screen (AID 622;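 active = fluorescence slope higher than the sample average by over 3 SD, cut at about -0.22 in these data, passing the limit was not always enough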;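 note: slope of raw intensity against log time taken from 70 to 1610 s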). The settings on record: recombinant KvBeta, 4-cyanobenzaldehyde reduction, at 10 µM, stronger effect = higher value.
Experiment [6] shares this target. In words: enhancers of rat Kvbeta2 NADPH turnover – biochemical, NADPH fluorescence, primary screen (AID 623;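 active = NADPH fluorescence slope more negative than the mean of all samples by about 3 SD, 99.7% confidence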;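 note: fluorescence intensity change per second fitted from 20 to 320 s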). The settings on record: Recombinant KvBeta, NADPH fluorescence decrease slope, 10 min; at 10 µM; stronger effect = lower value.
Experiment [7] addresses Alpha-2C adrenergic receptor (Homo sapiens) (UniProt P18825). Put plainly: compounds altering alpha2C-coupled GIRK flux – cell-based, HEK293 alpha2C/GIRK1/2, thallium flux, primary screen (AID 624;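 active = fluorescence slope after compound addition differing from the mean of all screened samples at 99.7% confidence, in either direction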;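 note: slope of fluorescence ratio to pre-addition baseline per second over 15 to 24 s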). The settings on record: thallium flux BTC fluorescence, at 10 µM, actives lie on both sides.
Experiment [8] in a line: inhibitors of larval lipid processing in zebrafish, primary screen, whole organism, PED6 fluorescence, gall bladder and intestine (AID 686;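 active = a full or partial loss of lipid-probe fluorescence in the fish gall bladder, intestine or both, judged by eye; inactive = no fluorescence loss, or compound toxic to the fish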;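 note: larvae 5 to 7 days old with five fish per well; signal comes from phospholipase A2 cleavage of quenched PED6 carried via bile; overnight exposure to compound and PED6 before scoring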). The settings on record: Zebrafish larvae PED6 lipid processing, fluorescence scoring; screened at 20 µM (by protocol). A digest of the protocol:
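System: live zebrafish larvae aged 5-7 days, whole organism; measure: graded gall bladder and intestinal fluorescence inhibition per well; incubation: overnight exposure; reagent: ingested quenched lipid PED6 at 100 nM; signal: By-eye fluorescence microscopy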

Experiment [9] can be described thus: loss of swimming-algae plug formation – whole organism, Chlamydomonas reinhardtii, WT vs cilia-less mutant, absorbance, 96-well, primary screen (AID 463189).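 Note: 0% = wild type cc124 cells in DMSO and 100% = ciliumless bld1 mutant cells.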 The following applies: Chlamydomonas reinhardtii gravitaxis, OD600 absorbance, 2 days; at 10 µM; stronger effect = higher value.
Setting [10] is: measured here: cell density z-score.
The mark [11] stands for this setting: measured here: nuclear c-Myc green intensity z-score.
The mark [12] stands for this setting: measured here: nuclear pErk red intensity z-score, stronger effect = higher value.

Sequence of Voltage-gated potassium channel subunit beta-2 (Rattus norvegicus) (P62483 whole entry, looked up): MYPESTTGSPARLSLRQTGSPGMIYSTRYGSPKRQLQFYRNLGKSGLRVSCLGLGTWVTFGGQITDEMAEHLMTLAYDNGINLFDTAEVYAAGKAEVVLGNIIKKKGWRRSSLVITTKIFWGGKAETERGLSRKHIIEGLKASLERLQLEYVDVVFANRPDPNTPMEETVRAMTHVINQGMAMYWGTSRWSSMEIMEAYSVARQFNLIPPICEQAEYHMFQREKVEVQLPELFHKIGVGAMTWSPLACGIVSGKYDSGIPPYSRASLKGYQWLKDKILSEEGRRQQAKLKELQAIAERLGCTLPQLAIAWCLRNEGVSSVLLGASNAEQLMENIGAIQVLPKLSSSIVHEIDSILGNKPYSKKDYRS
Sequence of Alpha-2C adrenergic receptor (Homo sapiens) (P18825 whole entry, looked up): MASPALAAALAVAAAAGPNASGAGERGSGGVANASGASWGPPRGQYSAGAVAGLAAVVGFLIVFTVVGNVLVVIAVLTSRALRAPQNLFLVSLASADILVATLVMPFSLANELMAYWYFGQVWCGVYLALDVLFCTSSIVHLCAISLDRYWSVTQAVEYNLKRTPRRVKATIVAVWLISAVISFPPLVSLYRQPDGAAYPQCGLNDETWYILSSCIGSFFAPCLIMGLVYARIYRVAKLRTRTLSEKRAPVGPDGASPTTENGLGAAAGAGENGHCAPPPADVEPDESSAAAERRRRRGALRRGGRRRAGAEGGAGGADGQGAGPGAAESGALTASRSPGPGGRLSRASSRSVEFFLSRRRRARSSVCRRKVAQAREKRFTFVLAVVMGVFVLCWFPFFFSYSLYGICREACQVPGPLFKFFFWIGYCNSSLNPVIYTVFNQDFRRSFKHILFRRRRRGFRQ
Sequence of Dual specificity protein phosphatase 6 (Homo sapiens) (Q16828 whole entry, looked up): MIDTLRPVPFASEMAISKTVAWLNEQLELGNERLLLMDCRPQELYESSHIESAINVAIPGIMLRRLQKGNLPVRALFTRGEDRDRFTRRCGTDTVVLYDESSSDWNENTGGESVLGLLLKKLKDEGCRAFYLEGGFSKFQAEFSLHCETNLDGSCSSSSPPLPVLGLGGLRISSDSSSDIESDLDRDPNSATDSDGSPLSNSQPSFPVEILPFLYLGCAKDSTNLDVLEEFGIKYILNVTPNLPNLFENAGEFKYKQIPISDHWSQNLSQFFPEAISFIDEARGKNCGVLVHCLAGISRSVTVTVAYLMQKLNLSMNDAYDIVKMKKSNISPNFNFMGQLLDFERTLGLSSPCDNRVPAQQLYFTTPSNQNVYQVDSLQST

Turning to `Cc1occc1C(=O)OCC(=O)Nc1ccc(F)cc1`, in [1], the cell count worked out at 527. Further, the inhibition is -1.1% (inactive) in [1], -31.2% (inactive) in experiment [2], 29.3% (inactive) in experiment [4] and 1.09% (inactive) in experiment [9]. The nuclei count in experiment [2] turned out to be 113%. Besides, the z-score is -1.12 in experiment [3] (setting [10]), -1.15 in experiment [3] (setting [11]) and 1.8 in experiment [3] (setting [12]). Besides, the fluorescence slope in experiment [5] was -0.56 (inactive). In experiment [6], the NADPH fluorescence slope was -4.4e-05 (inactive). In addition, in [7], the slope was 0.00567 (inactive). Also, the call in [8] was inactive.

As to `COc1cc(C2C3C(=O)N(c4ccccc4)C(=O)C3ON2c2ccccc2)ccc1O` (stereo unspecified), in experiment [1], the cell count was found to be 322. The inhibition was -4.2% (inactive) in experiment [1], -22.7% (inactive) in experiment [2], 5.42% (inactive) in experiment [4] and -1.03% (inactive) in [9]. Further, the nuclei count in experiment [2] turned out to be 171%. The figures for the z-score in experiment [3] (setting [10]), in [3] (setting [11]) and in [3] (setting [12]) were 0.353, -0.666 and -0.00927, respectively. For the same molecule, in experiment [5], the fluorescence slope was -0.418 (inactive). For the same molecule, the NADPH fluorescence slope in experiment [6] was -0.000156 (inactive). In experiment [7], the slope was 0.00862 (inactive). Moreover, the outcome in [8] was inactive.

As for `CCc1nnc(NC(=O)CSc2nc(C)c3c(c2C#N)CCCC3)s1`, in experiment [1], the cell count was 613. Also, the inhibition in [1] was -13.4% (inactive); in experiment [2], -129% (inactive); in experiment [4], -0.674% (inactive); in experiment [9], 9.29% (inactive). This molecule registered a nuclei count in experiment [2] of 189%. The z-score in experiment [3] (setting [10]) is -0.0126; in [3] (setting [11]), 0.0813; in experiment [3] (setting [12]), -0.0712. Besides, the fluorescence slope in [5] is -0.446 (inactive). Besides, the NADPH fluorescence slope in experiment [6] was 4.7e-06 (inactive). Further, the slope in experiment [7] was 0.00625 (inactive). Moreover, in experiment [8], the call was inactive.

Take `CC(C)Oc1ccc(/C(O)=C2/C(=O)C(=O)N(CCN(C)C)C2c2ccco2)cc1` (stereo unspecified): the cell count in [1] was determined as 481. Moreover, the inhibition in [1] is -1% (inactive); in experiment [2] it was -6.9% (inactive); in experiment [4] it was -1.12% (inactive); in experiment [9], 6.02% (inactive). The nuclei count in experiment [2] was 112%. Also, the results for the z-score in [3] (setting [10]), in experiment [3] (setting [11]) and in experiment [3] (setting [12]) were -0.569, -0.19 and -0.239, respectively. Also, the fluorescence slope in experiment [5] was -0.324 (inactive). The NADPH fluorescence slope in [6] is 1.4e-05 (inactive). Also, in experiment [7], the slope was 0.00581 (inactive). In experiment [8], the outcome was inactive.

As for `CC/C(=N\O)c1ccc(OC)c(OC)c1`, the cell count in experiment [1] came to 328. Further, the inhibition in experiment [1] was -13.3% (inactive); in experiment [2], -106% (inactive); in [4], 1.75% (inactive); in [9], 13.3% (inactive). In addition, the nuclei count in experiment [2] was 159%. In addition, the z-score in [3] (setting [10]) is -0.778; in experiment [3] (setting [11]), -1.02; in experiment [3] (setting [12]) it was 1.01. In addition, the fluorescence slope in experiment [5] is -0.423 (inactive). Further, the NADPH fluorescence slope in experiment [6] is -0.000183 (inactive). Moreover, the slope in experiment [7] was 0.00545 (inactive). The outcome in experiment [8] was inactive.

For the molecule `O=c1[nH]nc2n1CCCCC2`, the cell count in [1] is 530. For the same molecule, the inhibition in [1] was -27.5% (inactive); in experiment [2] it was -139% (inactive); in experiment [4], 7.73% (inactive); in [9], 11.3% (inactive). In addition, in experiment [2], the nuclei count was 180%. Further, the z-score in experiment [3] (setting [10]) was 1.3; in experiment [3] (setting [11]), -1.27; in experiment [3] (setting [12]) it was -0.317. In experiment [5], the fluorescence slope is -0.501 (inactive). For the same molecule, the NADPH fluorescence slope in experiment [6] is -0.000113 (inactive). Moreover, the slope in experiment [7] was 0.00508 (inactive). Besides, in experiment [8], the molecule was classed as inactive.

For `O=C(N(c1ccccc1)c1ccccc1)n1ccnc1`, the cell count in experiment [1] came to 543. The inhibition in [1] is -15.7% (inactive); in experiment [2], -71.5% (inactive); in experiment [4], -11.5% (inactive); in [9], -0.901% (inactive). This molecule also had a nuclei count in experiment [2] of 169%. In addition, the z-score in experiment [3] (setting [10]) is -1.35; in experiment [3] (setting [11]) it was -0.0585; in experiment [3] (setting [12]), 1.08. In addition, in [5], the fluorescence slope is -0.487 (inactive). In [6], the NADPH fluorescence slope is -5.7e-05 (inactive). Besides, the slope in [7] is 0.00471 (inactive). Further, in [8], the result was inactive.
